Data taken from PubChem BioAssay.
Activity calls are given as the source filed them.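 How the source made its calls, unless noted: active means inhibition above 20% together with a positive visual image hit; inconclusive means visual image hit but inhibition not above 20%; inactive means no visual image hit.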

Columns and labels:
[1] = inhibitors of TNFa-induced NFkB p65 translocation, primary screen, imaging, HUVEC, MLSMR starter and 10KST1 sets (AID 438); details: HUVEC TNFa-induced p65 nuclear translocation; cell count: measured here: nuclei count (cytotoxicity indicator), at 2.08 µM; inhibition: at 2 µM, stronger effect = higher value, 0% TNFa-plus-vehicle, 100% no-TNFa wells;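 further: compound added about 3h40 before a 20 min TNFalpha stimulation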;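 on inhibition: signal is the nuclear over cytoplasmic p65 intensity ratio per well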
[2] = inhibitors of E-selectin induction by TNFa, primary screen, imaging, HUVEC, immunofluorescence, MLSMR starter and 10KST1 sets (AID 487;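 active means visually confirmed hit in the image check and inhibition above 20%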;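 on inhibition: signal is fraction of cell area covered by stained E-selectin grains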;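 on nuclei count: 100% = median nuclei count of all wells on the same plate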); details: HUVEC TNFalpha-induced E-selectin immunofluorescence imaging, at 2 µM; inhibition: stronger effect = higher value; nuclei count: measured here: cell number, toxicity
[3] = DUSP6 inhibitors restoring Erk phosphorylation by chemical complementation, primary imaging in DUSP6-transfected HeLa (AID 609;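 active means compounds giving at least 50% inhibition in the cell-based MKP-3 phosphatase rescue imaging test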;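 on inhibition: phospho-Erk level distribution per well compared with pooled transfected vehicle control wells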); details: HeLa MKP-3 transfected, phospho-Erk imaging KS statistic, at 10 µM, cells stimulated with TPA for 15 min
[4] = molecular target: Dual specificity protein phosphatase 6 (Homo sapiens) (UniProt Q16828); assay: as above; details: HeLa MKP-3 transfected, phospho-Erk imaging KS statistic; at 10 µM; stronger effect = higher value; cells stimulated with TPA for 15 min
[5] = molecular target: Voltage-gated potassium channel subunit beta-2 (Rattus norvegicus) (UniProt P62483); assay: KvBeta enzyme negative modulators, primary screen, biochemical, NADPH fluorescence (AID 622;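 active means fluorescence slope higher than the sample average by over 3 SD, cut at about -0.22 in these data, passing the limit was not always enough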;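 further: slope of raw intensity against log time taken from 70 to 1610 s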); details: recombinant KvBeta, 4-cyanobenzaldehyde reduction, at 10 µM, stronger effect = higher value
[6] = molecular target: Voltage-gated potassium channel subunit beta-2 (Rattus norvegicus) (UniProt P62483); assay: KvBeta positive modulators, primary screen, biochemical, NADPH fluorescence (AID 623;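 active means NADPH fluorescence slope more negative than the mean of all samples by about 3 SD, 99.7% confidence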;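 further: fluorescence intensity change per second fitted from 20 to 320 s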); details: Recombinant KvBeta, NADPH fluorescence decrease slope, 10 min; at 10 µM; stronger effect = lower value
[7] = molecular target: Muscarinic acetylcholine receptor M4 (Homo sapiens) (UniProt P08173); assay: compounds altering M4/GIRK thallium flux, either direction, primary screen, M4 allosteric agonist project, cell-based, HEK293 M4/GIRK, BTC-AM (AID 625;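 active means fluorescence slope after compound addition differing from the mean of all tested samples at 99.7% confidence, mostly higher but some lower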;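 further: thallium influx through GIRK channels coupled to M4 in HEK293 cells with BTC-AM dye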); details: at 10 µM, actives lie on both sides
How it was run: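 Material – HEK293 cells with M4 receptor and GIRK channels · Buffer or medium – pH 7.3 thallium assay buffer · Doses – one dose, 10 µM final · Timing – cells overnight at 37 °C, BTC-AM loading 1 h, reads 2 min total · Measured by – kinetic fluorescence with BTC-AM dye · Controls – carbachol and DMSO controls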

[8] = inhibitors of larval lipid processing in zebrafish, primary screen, whole organism, PED6 fluorescence, gall bladder and intestine (AID 686;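 active means a full or partial loss of lipid-probe fluorescence in the fish gall bladder, intestine or both, judged by eye; inactive means no fluorescence loss, or compound toxic to the fish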;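 further: larvae 5 to 7 days old with five fish per well; signal comes from phospholipase A2 cleavage of quenched PED6 carried via bile; overnight exposure to compound and PED6 before scoring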); details: Zebrafish larvae PED6 lipid processing, fluorescence scoring; screened at 20 µM (by protocol)
How it was run: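 system = live zebrafish larvae aged 5-7 days, whole organism | probe or stimulus = ingested quenched lipid PED6 at 100 nM | doses = 20 µM single dose | timing = overnight exposure | detection = fluorescence microscopy with visual scoring of gall bladder and intestine | read-out = visual per-well fluorescence inhibition score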

[9] = inhibitors of Chlamydomonas gravitaxis, primary screen, whole organism, Chlamydomonas reinhardtii, WT vs cilia-less mutant, absorbance, 96-well (AID 463189;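 active means inhibition at or above 50% relative to wild type and mutant plate controls; inactive means inhibition below 50%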;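 further: 0% = wild type cc124 cells in DMSO and 100% = ciliumless bld1 mutant cells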); details: OD600 absorbance, 2 days, at 10 µM, stronger effect = higher value
[10] = measured here: cell density z-score
[11] = measured here: nuclear c-Myc green intensity z-score
[12] = measured here: nuclear pErk red intensity z-score, stronger effect = higher value

Muscarinic acetylcholine receptor M4 (Homo sapiens), sequence (P08173 whole entry, looked up): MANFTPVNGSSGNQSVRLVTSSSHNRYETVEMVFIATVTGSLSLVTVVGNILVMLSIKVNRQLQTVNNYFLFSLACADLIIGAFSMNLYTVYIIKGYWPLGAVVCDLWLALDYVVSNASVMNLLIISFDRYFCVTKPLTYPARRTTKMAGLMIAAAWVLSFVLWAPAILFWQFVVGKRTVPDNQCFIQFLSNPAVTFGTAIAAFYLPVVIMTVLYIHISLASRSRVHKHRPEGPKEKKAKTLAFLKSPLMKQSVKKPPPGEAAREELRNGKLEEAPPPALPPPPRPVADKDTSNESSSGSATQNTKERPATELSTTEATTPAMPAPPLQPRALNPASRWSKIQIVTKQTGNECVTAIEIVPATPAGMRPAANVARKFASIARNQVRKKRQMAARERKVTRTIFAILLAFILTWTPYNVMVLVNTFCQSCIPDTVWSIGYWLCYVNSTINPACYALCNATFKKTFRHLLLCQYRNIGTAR
Dual specificity protein phosphatase 6 (Homo sapiens), sequence (Q16828 whole entry, looked up): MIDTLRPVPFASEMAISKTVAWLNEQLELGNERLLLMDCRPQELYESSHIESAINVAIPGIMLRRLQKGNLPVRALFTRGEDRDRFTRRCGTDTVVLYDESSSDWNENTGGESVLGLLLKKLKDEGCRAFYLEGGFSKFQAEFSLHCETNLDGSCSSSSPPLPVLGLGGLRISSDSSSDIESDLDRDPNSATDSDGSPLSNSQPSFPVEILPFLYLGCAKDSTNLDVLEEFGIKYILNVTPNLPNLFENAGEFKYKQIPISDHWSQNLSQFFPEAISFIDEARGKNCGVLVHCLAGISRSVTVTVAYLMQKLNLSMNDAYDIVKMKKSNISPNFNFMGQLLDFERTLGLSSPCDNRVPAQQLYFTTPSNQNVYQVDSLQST
Voltage-gated potassium channel subunit beta-2 (Rattus norvegicus), sequence (P62483 whole entry, looked up): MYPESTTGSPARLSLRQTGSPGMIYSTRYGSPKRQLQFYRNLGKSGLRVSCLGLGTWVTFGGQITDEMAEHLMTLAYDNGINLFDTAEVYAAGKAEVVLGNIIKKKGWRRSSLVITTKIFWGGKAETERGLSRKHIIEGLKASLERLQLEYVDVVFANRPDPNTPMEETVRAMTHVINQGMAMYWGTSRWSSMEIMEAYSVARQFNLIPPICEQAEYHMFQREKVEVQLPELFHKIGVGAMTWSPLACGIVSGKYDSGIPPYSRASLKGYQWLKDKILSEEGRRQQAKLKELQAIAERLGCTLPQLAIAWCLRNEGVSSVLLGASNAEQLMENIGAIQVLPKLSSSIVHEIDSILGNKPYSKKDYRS

| SMILES | cell count [1] | inhibition [1] | inhibition [2] | nuclei count [2] | z-score [3, 10] | z-score [3, 11] | z-score [3, 12] | inhibition [4] | fluorescence slope [5] | NADPH fluorescence slope [6] | fluorescence slope [7] | outcome [8] | inhibition [9] |
| --- | --- | --- | --- | --- | --- | --- | --- | --- | --- | --- | --- | --- | --- |
| CC(C)CCNc1nc2c(cc1C#N)COC(C)(C)C2 | 536 | -6.5% (inactive) | -22.1% (inactive) | 143% | 1.89 | -0.595 | -1.16 | 22.1% (inactive) | -0.426 (inactive) | -5.9e-05 (inactive) | 0.00455 (inactive) | inactive | -19.8% (inactive) |
| CC(C)CNC(=O)c1c(N)n(/N=C/c2cccnc2)c2nc3ccccc3nc12 | 412 | -2.8% (inactive) | -18% (inactive) | 105% | 1.93 | -1.56 | -0.113 | 17.7% (inactive) | -0.347 (inactive) | 4.3e-06 (inactive) | 0.00594 (inactive) | inactive | 35.6% (inactive) |
| CCCCC(=O)c1c(C)cc(C)[nH]c1=O | 721 | -6.7% (inactive) | -99.5% (inactive) | 191% | 0.203 | 0.876 | 0.0182 | 3.97% (inactive) | -0.482 (inactive) | -7.1e-05 (inactive) | 0.00582 (inactive) | inactive | 0.273% (inactive) |
| O=C(Cc1ccccc1)Nc1cccc(-c2nnc(-c3ccco3)o2)c1 | 665 | -8.6% (inactive) | 46.6% (inactive) | 188% | 0.0893 | 1.04 | 1.35 | -9.53% (inactive) | -0.485 (inactive) | -5.1e-05 (inactive) | 0.00851 (inactive) | inactive | -2.78% (inactive) |
| CN1CCc2c(C#N)c(N3CCCCC3)nc(N3CCOCC3)c2C1 | 534 | -9.2% (inactive) | -129% (inactive) | 127% | 0.848 | -1.39 | 0.568 | -0.584% (inactive) | -0.418 (inactive) | -5.8e-05 (inactive) | 0.00417 (inactive) | inactive | 4.52% (inactive) |
| COc1ccc(CN(C#N)c2nc(SC)nc(N(C)C)n2)cc1 | 720 | -0.6% (inactive) | -41.4% (inactive) | 137% | 0.386 | 1.03 | 0.357 | -3.95% (inactive) | -0.451 (inactive) | -4.7e-05 (inactive) | 0.00509 (inactive) | inactive | -6.51% (inactive) |
| COC(=O)C1CCN(c2nc3ccccc3nc2C(C#N)C(=O)NCCc2ccccc2)CC1 (stereo unspecified) | 600 | -8.8% (inactive) | -60.5% (inactive) | 199% | 0.0104 | -0.0979 | -0.225 | 1.42% (inactive) | -0.356 (inactive) | -5.2e-05 (inactive) | 0.00365 (inactive) | inactive | -8.92% (inactive) |
| COc1ccc(/C(O)=C2/C(=O)C(=O)N(Cc3ccco3)C2c2cccs2)cc1 (stereo unspecified) | 651 | 89.9% (active) | -68.9% (inactive) | 157% | 1.37 | -0.407 | -1.07 | 3.42% (inactive) | -0.435 (inactive) | -4.8e-05 (inactive) | 0.00532 (inactive) | inactive | 1.62% (inactive) |
| Cc1c(C)[n+](=O)c2c(n1[O-])CCC2 | 529 | -2% (inactive) | -51.7% (inactive) | 103% | -0.661 | -0.154 | 0.608 | 13.9% (inactive) | -0.343 (inactive) | -2.3e-05 (inactive) | 0.00544 (inactive) | inactive | 38.1% (inactive) |
| O=c1cc(-c2ccco2)nc(-c2cccs2)o1 | 667 | 5.6% (inactive) | 7.4% (inactive) | 99.4% | -0.166 | -0.514 | -0.386 | 9.91% (inactive) | -0.561 (inactive) | -5.3e-05 (inactive) | 0.0053 (inactive) | inactive | 22.8% (inactive) |
| O=C(C/C(=N/O)c1ccccc1O)C(F)F | 454 | -0.6% (inactive) | -48.8% (inactive) | 164% | -0.709 | 1.7 | 1.49 | 9.37% (inactive) | -0.451 (inactive) | -2.7e-05 (inactive) | 0.0043 (inactive) | inactive | -1.93% (inactive) |
| Cn1c(=O)c2c(nc(NCc3ccco3)n2CCc2ccccc2)n(C)c1=O | 605 | 6% (inactive) | -74.4% (inactive) | 121% | -0.322 | -0.952 | 1.19 | 1.98% (inactive) | -0.524 (inactive) | -6e-05 (inactive) | 0.00721 (inactive) | inactive | 33.1% (inactive) |
| COc1ccc(C2/C(=C(\O)c3ccc4c(c3)OCCO4)C(=O)C(=O)N2CCCN(C)C)cc1 (stereo unspecified) | 368 | -2.4% (inactive) | -14.3% (inactive) | 131% | -2.04 | 0.887 | -0.106 | 3.56% (inactive) | -0.506 (inactive) | -3.1e-05 (inactive) | 0.00537 (inactive) | inactive | -13.1% (inactive) |
| Cc1ccc(S(=O)(=O)c2cc3c(=O)n4cccc(C)c4nc3n(CC3CCCO3)c2=N)cc1 (stereo unspecified) | 573 | -12.2% (inactive) | 34.6% (inactive) | 107% | 0.122 | 0.519 | -1.24 | -8.27% (inactive) | -0.456 (inactive) | -3.3e-05 (inactive) | 0.00435 (inactive) | inactive | -6.46% (inactive) |
| O=C(NCC(F)(F)F)Nc1nnc(C(F)(F)F)s1 | 731 | 2.9% (inactive) | -80.8% (inactive) | 166% | -0.948 | -0.154 | 0.77 | 27.5% (inactive) | -0.429 (inactive) | -5.4e-05 (inactive) | 0.00508 (inactive) | inactive | -1.99% (inactive) |
| CCOC(=O)NC(Nc1cc(C)on1)(C(F)(F)F)C(F)(F)F | 705 | -7.9% (inactive) | -70% (inactive) | 169% | -0.319 | 1.98 | 0.812 | -11.4% (inactive) | -0.465 (inactive) | -3.9e-05 (inactive) | 0.00511 (inactive) | inactive | -3.89% (inactive) |
| COc1ccc(C(=O)c2oc3nc(C)cc(C)c3c2N)cc1 | 400 | 3.1% (inactive) | 7.4% (inactive) | 117% | 1.15 | -1.17 | -0.769 | 19.4% (inactive) | -0.379 (inactive) | -2e-05 (inactive) | 0.00438 (inactive) | inactive | 23.4% (inactive) |
| O=C1CC(c2ccccc2)n2nc(N3C(=O)c4ccccc4C3=O)nc2N1 (stereo unspecified) | 397 | 3% (inactive) | -72.9% (inactive) | 114% | 0.561 | 0.157 | -0.686 | 2.71% (inactive) | -0.441 (inactive) | -1.7e-05 (inactive) | 0.00457 (inactive) | inactive | 21.6% (inactive) |
| CCCC(CCC(=O)Nc1ccc(C(=O)OCC)cc1)C(=O)O (stereo unspecified) | 368 | -0.1% (inactive) | -147% (inactive) | 152% | -0.648 | 0.519 | -0.661 | 20.2% (inactive) | -0.484 (inactive) | -4.5e-05 (inactive) | 0.0051 (inactive) | inactive | -0.026% (inactive) |
| Cc1cc2c(c(=O)o1)C(CC(C)C)C(C#N)=C(N)O2 (stereo unspecified) | 703 | 2% (inactive) | -144% (inactive) | 167% | -0.228 | -0.296 | -0.119 | -1.12% (inactive) | -0.436 (inactive) | -5.8e-05 (inactive) | 0.00457 (inactive) | inactive | 3.4% (inactive) |
| C/C(=N\O)C(=O)NCCCn1ccnc1 | 636 | -10.8% (inactive) | 26.6% (inactive) | 94.5% | -0.252 | 0.0271 | 0.47 | -0.233% (inactive) | -0.478 (inactive) | -0.000143 (inactive) | 0.00635 (inactive) | inactive | -9.7% (inactive) |
| Cc1cccc(OCCN2CSC(=S)N(C)C2)c1 | 542 | -14.5% (inactive) | -138% (inactive) | 129% | 0.0536 | -1.14 | 0.0169 | 9.42% (inactive) | -0.494 (inactive) | -7.6e-05 (inactive) | 0.0046 (inactive) | inactive; toxic | 45.3% (inactive) |
| COCCCn1c2nc3ccccc3nc2c2c(=O)n(-c3ccccc3OC)c(C)nc21 | 671 | -8.6% (inactive) | -13.5% (inactive) | 185% | 0.714 | -0.748 | 0.0802 | 9.07% (inactive) | -0.442 (inactive) | -3.7e-05 (inactive) | 0.0072 (inactive) | inactive | 4.04% (inactive) |
| Cn1ccnc1C(O)c1ccc(OCc2ccccc2)cc1 (stereo unspecified) | 473 | -1.1% (inactive) | -18.4% (inactive) | 113% | -3.29 | 1.73 | -0.207 | 7.42% (inactive) | -0.487 (inactive) | -0.000123 (inactive) | 0.00541 (inactive) | inactive | -11.2% (inactive) |
| COc1ccc(CCn2c(=N)c(C(=O)NCc3ccco3)cc3c(=O)n4ccccc4nc32)cc1OC | 633 | -2.8% (inactive) | -94.3% (inactive) | 174% | 1.26 | -0.19 | 0.299 | 14.4% (inactive) | -0.507 (inactive) | -2.1e-05 (inactive) | 0.00335 (inactive) | inactive | -2.16% (inactive) |
| Cc1cccc(-n2ncc3c(NCc4ccco4)ncnc32)c1 | 648 | -12.5% (inactive) | -84.2% (inactive) | 165% | 0.86 | -0.2 | -0.239 | 11.4% (inactive) | -0.385 (inactive) | -4.7e-05 (inactive) | 0.00641 (inactive) | inactive | 2.88% (inactive) |
| Cc1cc(=O)oc(C)c1C(=O)NCC1CCCO1 (stereo unspecified) | 606 | 9.1% (inactive) | -24.6% (inactive) | 123% | 0.0605 | 0.0774 | 0.0396 | 5.35% (inactive) | -0.441 (inactive) | -4.3e-05 (inactive) | 0.00527 (inactive) | inactive | 5.07% (inactive) |
